Measurements reported in ChEMBL document CHEMBL4602720, “Degradation versus Inhibition: Development of Proteolysis-Targeting Chimeras for Overcoming Statin-Induced Compensatory Upregulation of 3-Hydroxy-3-methylglutaryl Coenzyme A Reductase” (J Med Chem, 2020).
Activity calls are given as the source filed them. The rule behind the calls is not given here.

Assays:
[1] = molecular target: T1, Protein cereblon/3-hydroxy-3-methylglutaryl-coenzyme A reductase (Cricetulus griseus) (UniProt P00347+G3H338); assay: Protac activity at CRBN/HMGCR in Insig-1/Insig-2 deficient Chinese hamster SRD15 cells assessed as HMGCR level at 1 uM after 16 hrs in presence of 10 uM pomalidomide by immunoblotting analysis (reference value: 1)
Target sequence in this assay (G3H338 1-445 partner): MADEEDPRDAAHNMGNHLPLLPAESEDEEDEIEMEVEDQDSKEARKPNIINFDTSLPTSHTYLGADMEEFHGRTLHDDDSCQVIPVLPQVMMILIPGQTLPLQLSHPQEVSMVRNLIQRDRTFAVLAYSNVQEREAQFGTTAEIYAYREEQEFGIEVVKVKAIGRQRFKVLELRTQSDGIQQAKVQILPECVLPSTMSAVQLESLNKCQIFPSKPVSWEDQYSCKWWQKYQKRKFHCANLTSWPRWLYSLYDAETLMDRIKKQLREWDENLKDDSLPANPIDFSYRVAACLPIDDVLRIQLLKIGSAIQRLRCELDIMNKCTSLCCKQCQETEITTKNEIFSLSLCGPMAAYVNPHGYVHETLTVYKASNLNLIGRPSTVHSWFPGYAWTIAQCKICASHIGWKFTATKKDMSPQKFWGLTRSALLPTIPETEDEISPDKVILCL
Target sequence in this assay (P00347 whole entry): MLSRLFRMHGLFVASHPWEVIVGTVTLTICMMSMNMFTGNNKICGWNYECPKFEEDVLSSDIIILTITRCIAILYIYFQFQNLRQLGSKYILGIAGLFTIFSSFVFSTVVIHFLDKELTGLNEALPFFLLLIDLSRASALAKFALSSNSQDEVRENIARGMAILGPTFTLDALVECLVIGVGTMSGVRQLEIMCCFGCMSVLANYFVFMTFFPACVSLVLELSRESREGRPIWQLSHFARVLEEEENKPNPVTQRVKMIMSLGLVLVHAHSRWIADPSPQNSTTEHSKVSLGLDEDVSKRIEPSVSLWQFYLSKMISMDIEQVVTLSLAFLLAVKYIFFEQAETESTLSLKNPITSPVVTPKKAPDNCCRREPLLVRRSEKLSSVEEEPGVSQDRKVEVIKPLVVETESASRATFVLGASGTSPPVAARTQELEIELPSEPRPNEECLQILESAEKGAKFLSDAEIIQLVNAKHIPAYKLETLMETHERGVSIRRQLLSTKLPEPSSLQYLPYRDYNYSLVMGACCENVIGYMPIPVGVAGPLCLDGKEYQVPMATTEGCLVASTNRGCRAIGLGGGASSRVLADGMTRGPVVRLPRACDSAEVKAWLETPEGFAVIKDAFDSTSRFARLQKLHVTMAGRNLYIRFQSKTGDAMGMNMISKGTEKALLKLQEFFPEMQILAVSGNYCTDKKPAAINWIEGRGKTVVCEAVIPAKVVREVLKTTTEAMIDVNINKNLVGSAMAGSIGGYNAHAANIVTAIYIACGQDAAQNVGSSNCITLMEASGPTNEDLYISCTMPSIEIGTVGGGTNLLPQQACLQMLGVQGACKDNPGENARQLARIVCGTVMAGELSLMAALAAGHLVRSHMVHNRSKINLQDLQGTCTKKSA

[2] = molecular target: T1, Protein cereblon/3-hydroxy-3-methylglutaryl-coenzyme A reductase (Cricetulus griseus); assay: Protac activity at CRBN/HMGCR in Insig-1/Insig-2 deficient Chinese hamster SRD15 cells assessed as induction of HMGCR degradation at 1 uM preincubated for 16 hrs followed by addition of proteasome inhibitor MG132 and further incubated for 3 hrs by Western blot analysis
Procedure, shortened: (§1)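 SRD15 cells treated with 1 μM degrader for 16 h, then for 3 h with 10 μM MG132 or with MLN-4924 at the indicated concentrations. HMGCR by immunoblot.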

[3] = molecular target: T1, Protein cereblon/3-hydroxy-3-methylglutaryl-coenzyme A reductase (Cricetulus griseus); assay: Protac activity at CRBN/HMGCR in Insig-1/Insig-2 deficient Chinese hamster SRD15 cells assessed as induction of HMGCR degradation at 1 uM preincubated for 16 hrs followed by addition of neddylation inhibitor MLN4924 and further incubated for 3 hrs by Western blot analysis; procedure, shortened: as §1
Target sequence in this assay (G3H338 1-445 partner): as the sequence (G3H338 1-445 partner) above
Target sequence in this assay (P00347 whole entry): as the sequence (P00347 whole entry) above

[4] = molecular target: T2, Protein cereblon/3-hydroxy-3-methylglutaryl-coenzyme A reductase (Homo sapiens) (UniProt P04035+Q96SW2); assay: Protac activity at human Flag-tagged CRBN/T7-tagged HMGCR transfected in Insig-1/Insig-2 deficient Chinese hamster SRD15 cells assessed as induction of HMGCR degradation at 0.01 to 1 uM after 16 hrs by immunoblotting analysis
T2 sequence (P04035 whole entry, looked up): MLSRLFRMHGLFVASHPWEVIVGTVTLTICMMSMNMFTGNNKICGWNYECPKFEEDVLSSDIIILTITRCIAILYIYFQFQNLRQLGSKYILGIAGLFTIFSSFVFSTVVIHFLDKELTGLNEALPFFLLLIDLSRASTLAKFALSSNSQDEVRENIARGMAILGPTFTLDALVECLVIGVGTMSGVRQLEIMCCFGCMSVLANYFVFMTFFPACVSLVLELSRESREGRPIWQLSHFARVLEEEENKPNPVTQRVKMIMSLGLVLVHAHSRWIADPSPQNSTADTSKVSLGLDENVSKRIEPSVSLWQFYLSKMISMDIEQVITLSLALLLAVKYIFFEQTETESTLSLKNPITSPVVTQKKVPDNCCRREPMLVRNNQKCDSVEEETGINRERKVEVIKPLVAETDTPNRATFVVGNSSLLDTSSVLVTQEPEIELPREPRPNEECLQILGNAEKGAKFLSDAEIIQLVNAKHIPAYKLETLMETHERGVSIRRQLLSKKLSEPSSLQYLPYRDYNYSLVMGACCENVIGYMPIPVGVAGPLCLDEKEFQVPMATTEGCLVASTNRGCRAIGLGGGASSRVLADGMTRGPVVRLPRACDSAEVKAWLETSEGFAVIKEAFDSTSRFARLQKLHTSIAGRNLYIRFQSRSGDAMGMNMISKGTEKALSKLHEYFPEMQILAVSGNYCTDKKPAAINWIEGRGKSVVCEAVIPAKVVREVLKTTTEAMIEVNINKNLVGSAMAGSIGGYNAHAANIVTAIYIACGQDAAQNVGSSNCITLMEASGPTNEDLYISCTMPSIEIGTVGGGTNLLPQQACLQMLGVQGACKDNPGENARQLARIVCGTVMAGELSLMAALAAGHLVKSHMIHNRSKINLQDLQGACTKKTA
T2 sequence (Q96SW2 whole entry, looked up): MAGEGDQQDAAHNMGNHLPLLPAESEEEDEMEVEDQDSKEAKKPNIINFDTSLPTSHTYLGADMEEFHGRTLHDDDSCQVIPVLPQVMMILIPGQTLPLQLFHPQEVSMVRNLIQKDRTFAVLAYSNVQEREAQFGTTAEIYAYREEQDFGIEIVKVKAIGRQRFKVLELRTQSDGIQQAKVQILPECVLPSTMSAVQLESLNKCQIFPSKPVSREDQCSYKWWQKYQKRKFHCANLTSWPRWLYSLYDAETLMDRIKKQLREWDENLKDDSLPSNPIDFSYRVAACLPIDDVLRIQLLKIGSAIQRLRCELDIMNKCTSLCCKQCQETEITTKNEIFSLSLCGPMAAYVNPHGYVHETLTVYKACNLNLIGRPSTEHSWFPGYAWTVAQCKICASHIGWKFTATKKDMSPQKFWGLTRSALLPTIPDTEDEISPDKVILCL
Procedure, shortened: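 SRD15 cells co-transfected with T7-HMGCR and Flag-CRBN (wild type or YW/AA mutant), then treated with DMSO or 1 μM compound for 16 h; transfected HMGCR measured by immunoblotting.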

[5] = molecular target: T1, Protein cereblon/3-hydroxy-3-methylglutaryl-coenzyme A reductase (Cricetulus griseus); assay: Protac activity at CRBN/HMGCR in 5'-GCAAGGCAGUGUAUAUUAU-3' siRNA transfected in Insig-1/Insig-2 deficient Chinese hamster SRD15 cells assessed as induction of HMGCR degradation at 1 uM after 16 hrs by immunoblotting analysis
Procedure, shortened: (§2)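 SRD15 cells (Insig-1/Insig-2-deficient CHO-7) in Medium A with 5% FBS at 37 °C, 5% CO2; transfected with negative-control or Crbn-targeting siRNA duplexes for 48 h, then given 1 μM degrader for 16 h. HMGCR by SDS-PAGE immunoblot of RIPA lysates. Knockdown efficiency checked by qRT-PCR against hamster GAPDH, comparative CT method. n = 3 independent experiments.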

[6] = molecular target: T1, Protein cereblon/3-hydroxy-3-methylglutaryl-coenzyme A reductase (Cricetulus griseus); assay: Protac activity at CRBN/HMGCR in 5'-GGAAGUCGAAGACCAAGAU-3' siRNA transfected in Insig-1/Insig-2 deficient Chinese hamster SRD15 cells assessed as induction of HMGCR degradation at after 16 hrs by immunoblotting analysis; procedure, shortened: as §2
Target sequence in this assay (G3H338 1-445 partner): as the sequence (G3H338 1-445 partner) above
Target sequence in this assay (P00347 whole entry): as the sequence (P00347 whole entry) above

[7] = molecular target: T1, Protein cereblon/3-hydroxy-3-methylglutaryl-coenzyme A reductase (Cricetulus griseus); assay: Protac activity at CRBN/HMGCR in Insig-1/Insig-2 deficient Chinese hamster SRD15 cells assessed as increase in ubiquitination level of HMGCR at 1 uM incubated for 4 hrs in presence of MG132 by Western blot analysis
Procedure, shortened: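 SRD15 cells given DMSO or 1 μM degrader together with 10 μM MG132 for 4 h. Lysates probed by immunoblot with P4D1 anti-ubiquitin antibody for high-molecular-weight HMGCR smears.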

[8] = molecular target: T2, Protein cereblon/3-hydroxy-3-methylglutaryl-coenzyme A reductase (Homo sapiens); assay: Protac activity at human Flag-tagged CRBN/Myc-tagged HMGCR expressed in HEK293T cells assessed as induction of HMGCR immunoprecipitation 1 uM preincubated for 16 hrs followed by atorvastatin addition addition and measured after 5 hrs in presence of MG132 by Western blot analysis; assay type: cell-based; settings: HEK-293T
[9] = molecular target: T2, Protein cereblon/3-hydroxy-3-methylglutaryl-coenzyme A reductase (Homo sapiens); assay: Protac activity at human Flag-tagged CRBN/Myc-tagged HMGCR expressed in HEK293T cells assessed as induction of HMGCR immunoprecipitation 1 uM preincubated for 16 hrs followed by pomalidomide addition addition and measured after 5 hrs by Western blot analysis; assay type: cell-based; settings: HEK-293T
[10] = molecular target: T2, Protein cereblon/3-hydroxy-3-methylglutaryl-coenzyme A reductase (Homo sapiens); assay: Protac activity at human Flag-tagged CRBN/T7-tagged HMGCR expressed in Chinese hamster SRD15 cells transfected with HA-tagged ubiquitin assessed as increase in HMGCR immunoprecipitation 1 uM preincubated for 16 hrs followed by MG132 addition addition and measured after 5 hrs by Western blot analysis; assay type: cell-based
[11] = molecular target: T3, Sterol regulatory element-binding protein 2 (Mus musculus) (UniProt Q3U1N2); assay: Activation of SREBP2 pathway in mouse primary hepatocytes assessed as increase in LDLR mRNA expression at 0.3 to 1 uM afer 16 hrs by quantitative real-time PCR analysis; assay type: cell-based
T3 sequence (whole entry): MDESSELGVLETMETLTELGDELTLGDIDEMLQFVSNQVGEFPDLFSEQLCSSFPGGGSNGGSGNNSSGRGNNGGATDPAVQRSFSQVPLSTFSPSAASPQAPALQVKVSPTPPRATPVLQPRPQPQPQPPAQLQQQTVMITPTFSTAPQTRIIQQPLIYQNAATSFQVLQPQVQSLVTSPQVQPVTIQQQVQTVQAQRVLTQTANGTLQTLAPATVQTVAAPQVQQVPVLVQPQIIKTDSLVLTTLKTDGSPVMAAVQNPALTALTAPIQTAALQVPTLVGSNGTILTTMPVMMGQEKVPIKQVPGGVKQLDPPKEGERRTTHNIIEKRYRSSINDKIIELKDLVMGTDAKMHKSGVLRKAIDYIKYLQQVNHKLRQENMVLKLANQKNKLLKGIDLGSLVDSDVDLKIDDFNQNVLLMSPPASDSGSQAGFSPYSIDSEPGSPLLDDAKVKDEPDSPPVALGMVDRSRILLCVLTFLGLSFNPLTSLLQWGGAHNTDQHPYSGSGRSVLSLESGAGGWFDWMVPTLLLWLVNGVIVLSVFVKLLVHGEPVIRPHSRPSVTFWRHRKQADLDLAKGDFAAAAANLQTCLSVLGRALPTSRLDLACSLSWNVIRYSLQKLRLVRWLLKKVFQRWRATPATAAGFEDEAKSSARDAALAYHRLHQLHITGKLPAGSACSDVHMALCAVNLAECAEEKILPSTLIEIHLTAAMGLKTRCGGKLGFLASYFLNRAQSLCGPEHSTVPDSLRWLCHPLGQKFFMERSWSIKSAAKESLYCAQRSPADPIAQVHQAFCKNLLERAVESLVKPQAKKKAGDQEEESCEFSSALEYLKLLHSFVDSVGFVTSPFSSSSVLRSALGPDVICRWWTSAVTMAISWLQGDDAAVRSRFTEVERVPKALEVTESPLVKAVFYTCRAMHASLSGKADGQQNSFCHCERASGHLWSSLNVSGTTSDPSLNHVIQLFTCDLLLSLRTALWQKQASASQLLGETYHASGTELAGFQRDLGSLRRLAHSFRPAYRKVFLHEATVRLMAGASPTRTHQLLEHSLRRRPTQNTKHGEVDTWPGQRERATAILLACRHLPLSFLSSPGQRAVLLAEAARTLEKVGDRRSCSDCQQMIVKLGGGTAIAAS

[12] = molecular target: T3, Sterol regulatory element-binding protein 2 (Mus musculus); assay: Activation of SREBP2 pathway in mouse primary hepatocytes assessed as increase in HMGCR mRNA expression at 0.3 to 1 uM afer 16 hrs by quantitative real-time PCR analysis; assay type: cell-based

Question: What does the source list for CC(C)c1c(C(=O)Nc2ccccc2)c(-c2cccc(OCCCc3cn(CCOCCOCCOCCOCCNc4cccc5c4C(=O)N(C4CCC(=O)NC4=O)C5=O)nn3)c2)c(-c2ccc(F)cc2)n1CC[C@@H](O)C[C@@H](O)CC(=O)O (some centres not stated)?
Answer: fold change (FC) [1]: 1; Activity [2]: inactive; Activity [3]: inactive; Activity [4]: Active; Activity [5]: inactive; Activity [6]: inactive; Activity [7]: Active; Activity [8]: inactive; Activity [9]: inactive; Activity [10]: Active; Activity [11]: Active; Activity [12]: Active
